# Experimental data: ChEMBL document CHEMBL2150942, “Synthesis and antibacterial activity of novel 1,3-diphenyl-1H-pyrazoles functionalized with phenylalanine-derived rhodanines” (Eur J Med Chem, 2012)
# Assays:
# [1] = test system: Staphylococcus aureus; assay: Antibacterial activity against Staphylococcus aureus KCTC 503 after 20 hrs by two fold serial dilution assay; type: functional; settings: KCTC 503, 20 h
# [2] = test system: Staphylococcus aureus; assay: Antibacterial activity against Staphylococcus aureus RN4220 after 20 hrs by two fold serial dilution assay; type: functional; settings: RN4220, 20 h
# [3] = test system: Escherichia coli; assay: Antibacterial activity against Escherichia coli CCARM 1924 after 20 hrs by two fold serial dilution assay; type: functional; settings: CCARM 1924, 20 h
# [4] = test system: Escherichia coli; assay: Antibacterial activity against Escherichia coli CCARM 1356 after 20 hrs by two fold serial dilution assay; type: functional; settings: CCARM 1356, 20 h
# [5] = test system: Staphylococcus aureus; assay: Antibacterial activity against methicillin-resistant Staphylococcus aureus CCARM 3167 after 20 hrs by two fold serial dilution assay; type: functional; settings: CCARM 3167, 20 h
# [6] = test system: Staphylococcus aureus; assay: Antibacterial activity against methicillin-resistant Staphylococcus aureus CCARM 3506 after 20 hrs by two fold serial dilution assay; type: functional; settings: CCARM 3506, 20 h
# [7] = test system: Staphylococcus aureus; assay: Antibacterial activity against quinolone-resistant Staphylococcus aureus CCARM 3505 after 20 hrs by two fold serial dilution assay; type: functional; settings: CCARM 3505, 20 h
# [8] = test system: Staphylococcus aureus; assay: Antibacterial activity against quinolone-resistant Staphylococcus aureus CCARM 3519 after 20 hrs by two fold serial dilution assay; type: functional; settings: CCARM 3519, 20 h
# [9] = test system: Staphylococcus aureus; assay: Ratio of norfloxacin MIC to compound MIC for methicillin-resistant Staphylococcus aureus CCARM 3167; type: functional
# [10] = test system: Staphylococcus aureus; assay: Ratio of norfloxacin MIC to compound MIC for methicillin-resistant Staphylococcus aureus CCARM 3506; type: functional
# [11] = test system: HeLa; assay: Cytotoxicity against human HeLa cells after 48 hrs by MTT assay; type: cell-based
# Outline: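 HeLa cells grown in DMEM with 10% FBS and penicillin-streptomycin at 37 °C in 5% CO₂, passaged three times. About 1 × 10⁴ cells/well were seeded and attached overnight, then given a range of compound concentrations for 48 h. MTT (5 mg/ml stock) was added for 4 h, formazan dissolved in DMSO, and OD read at 570 nm. Run four times; IC50 was the concentration giving 50% growth inhibition.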
# [12] = test system: HeLa; assay: Cytotoxicity against human HeLa cells assessed as decrease in cell viability at 1 ug/mL after 48 hrs by MTT assay; type: cell-based
# Outline: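 HeLa cells (DMEM, 10% FBS, antibiotics, 37 °C, 5% CO₂) were seeded at about 1 × 10⁴ cells/well, left overnight, then exposed to compound for 48 h. Viability was read by MTT (5 mg/ml stock, 4 h), with formazan dissolved in DMSO and absorbance taken at 570 nm. Assay performed four times.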
Compound,MIC [1] [µg/mL],MIC [2] [µg/mL],MIC [3] [µg/mL],MIC [4] [µg/mL],MIC [5] [µg/mL],MIC [6] [µg/mL],MIC [7] [µg/mL],MIC [8] [µg/mL],Ratio [9],Ratio [10],IC50 [11] [µg/mL],Activity [12]
O=C(O)[C@@H](Cc1ccccc1)N1C(=O)/C(=C/c2cn(-c3ccccc3)nc2-c2ccc(Cl)cc2)SC1=S,2,2,> 64,> 64,2,2,2,2,,,,
O=C(O)[C@@H](Cc1ccccc1)N1C(=O)/C(=C/c2cn(-c3ccccc3)nc2-c2ccc(Cl)cc2Cl)SC1=S,2,2,> 64,> 64,1,1,2,1,8,4,,
Cc1ccc(-c2nn(-c3ccccc3)cc2/C=C2\SC(=S)N([C@H](Cc3ccccc3)C(=O)O)C2=O)c(C)c1,2,2,> 64,> 64,2,2,2,1,,,,
Cc1ccc(-c2nn(-c3ccccc3)cc2/C=C2\SC(=S)N([C@H](Cc3ccccc3)C(=O)O)C2=O)cc1,1,2,> 64,> 64,1,1,1,1,8,4,20.2,Non-toxic
O=C(O)[C@@H](Cc1ccccc1)N1C(=O)/C(=C/c2cn(-c3ccccc3)nc2-c2ccccc2)SC1=S,8,2,> 64,> 64,4,4,4,4,,,,
O=C(O)[C@@H](Cc1ccccc1)N1C(=O)/C(=C/c2cn(-c3ccccc3)nc2-c2cccc(Br)c2)SC1=S,8,2,> 64,> 64,4,4,4,4,,,,
O=C(O)[C@@H](Cc1ccccc1)N1C(=O)/C(=C/c2cn(-c3ccccc3)nc2-c2ccc(F)cc2)SC1=S,16,4,> 64,> 64,1,1,1,1,8,4,,
O=C(O)[C@@H](Cc1ccccc1)N1C(=O)/C(=C/c2cn(-c3ccccc3)nc2-c2ccc(Br)cc2)SC1=S,16,4,> 64,> 64,1,1,1,16,8,4,,
O=C(O)[C@@H](Cc1ccccc1)N1C(=O)/C(=C/c2cn(-c3ccccc3)nc2-c2ccc3ccccc3c2)SC1=S,16,2,> 64,> 64,16,16,16,16,,,,
O=C(O)[C@@H](Cc1ccccc1)N1C(=O)/C(=C/c2cn(-c3ccccc3)nc2-c2ccc([N+](=O)[O-])cc2)SC1=S,16,4,> 64,> 64,1,1,1,1,8,4,,
COc1ccccc1-c1nn(-c2ccccc2)cc1/C=C1\SC(=S)N([C@H](Cc2ccccc2)C(=O)O)C1=O,16,2,> 64,> 64,16,16,16,16,,,,
COc1ccc(-c2nn(-c3ccccc3)cc2/C=C2\SC(=S)N([C@H](Cc3ccccc3)C(=O)O)C2=O)cc1,16,4,> 64,> 64,4,4,4,8,,,,
O=C(O)[C@@H](Cc1ccccc1)N1C(=O)/C(=C/c2cn(-c3ccccc3)nc2-c2ccccc2Cl)SC1=S,2,2,> 64,> 64,1,1,2,1,8,4,30.2,Non-toxic
COc1cccc(-c2nn(-c3ccccc3)cc2/C=C2\SC(=S)N([C@H](Cc3ccccc3)C(=O)O)C2=O)c1,16,4,> 64,> 64,16,16,16,16,,,,
O=C(O)[C@@H](Cc1ccccc1)N1C(=O)/C(=C/c2cn(-c3ccccc3)nc2-c2ccccc2F)SC1=S,16,4,> 64,> 64,4,4,2,4,,,,
CCn1cc(C(=O)O)c(=O)c2cc(F)c(N3CCNCC3)cc21 [NORFLOXACIN],2,2,16,16,8,4,> 64,> 64,,,,
Cc1onc(-c2ccccc2)c1C(=O)N[C@@H]1C(=O)N2[C@@H]1SC(C)(C)[C@@H]2C(=O)O [OXACILLIN],1,1,> 64,> 64,> 64,> 64,1,1,,,,
